Only a selection was taken, and hits are over-represented in it overall.
UPR XBP1 act: adaptive UPR (XBP1) activation | CHO-XBP1 luciferase reporter, IRE1-XBP1 UPR activation, luminescence; percent of tunicamycin response, DMSO as zero | activation, % at 20 µM | actives 0.33% (n = 330,000);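 active means versus positive control, 20 µM dose yields 30% or more activation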;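 further: 100% = tunicamycin at 10 µg/mL and 0% = DMSO only wells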
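Material – CHO cell line with stable XBP1 luciferase reporter · Buffer or medium – F12 plus 10% FBS · Compound – single point, 20 µM final compound, 1% DMSO · Schedule – 16-18 h cell attachment at 37 °C, then 6 h compound exposure · Signal – Steady-Glo luminescence read · Benchmarks – high control tunicamycin 10 µg/mL final, low control DMSO vehicle only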
T cruzi inh: blocks replication of Trypanosoma cruzi; AID 1885; inhibition, % (test concentration not listed); actives 1.4% (n = 300,000); T. cruzi beta-gal in NIH3T3, luminescence, 90 h;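 active means mean inhibition across valid replicates above about 55%, limit read from the data; inconclusive means mean below that limit but half or more replicates reach it; inactive means mean below it, under half of replicates reach it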;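 further: signal also drops with host cell toxicity which is not excluded here; 0% = plate median of DMSO wells and 100% = zero luminescence signal; higher percent means less beta-gal luminescence so fewer parasites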
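System: mouse NIH/3T3 fibroblasts infected with β-gal-expressing T. cruzi Tulahuen C4 / Input: NIH/3T3 cells, 5,000 per well / Buffer or medium: Low-serum DMEM with 2% FBS / Probe or stimulus: 5000 reporter trypomastigotes per well / Schedule: ≥90 h infection period, 3 h prior cell attachment / Measured by: GalScreen luminescence, 60 min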
Dynein transport: blocks dynein driven cargo transport along microtubules | 3617.4 mouse cells, GR-EGFP nuclear translocation imaging; test concentration mostly 20 µM; stimulated with dexamethasone, 1 µM; active compounds read low | z-score, hits read low | actives 0.47% (n = 220,000);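 active means plate z-score of nuclear minus cytoplasmic receptor signal below a set negative limit, without overly bright fluorescence or cell loss, cut at about -3.5 in these data, passing the limit was not always enough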;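 further: z-score of nuclear minus cytoplasmic ring GR-EGFP intensity difference per well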
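Buffer or medium – tet-free medium with charcoal-stripped serum · Signal – automated 10x imaging of fixed Hoechst-stained cells · Also added – dexamethasone agonist, 1.0 µM final, for 30 min · Incubation – induction 48 h, compound 1 h, agonist 30 min · Read-out – GR-EGFP nuclear translocation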
Lmaj promast: Leishmania major promastigote growth inhibition; Leishmania major promastigotes, resazurin fluorescence viability; inhibition, % at 10 µM; actives 9% (n = 200,000); AID 1063; in the data active means inhibition above about 50%;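 further: promastigotes grown with compound for 44 hours at 28 °C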
UPR CHOP act: activators of apoptotic arm of unfolded protein response (CHOP) | activation, % at 10 µM | actives 0.34% (n = 330,000) | CHO-CHOP luciferase reporter, UPR activation, luminescence; percent of tunicamycin response over DMSO baseline | AID 449763;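 active means at 10 µM dose, activation of 40% or more, normalized to positive control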;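 further: 100% = tunicamycin at 10 µg/mL and 0% = DMSO alone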
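Test system: CHO-CHOP cells, stable luciferase reporter of PERK-eIF2a-CHOP signalling | Quantity: 500 CHO-CHOP cells per well | Buffer or medium: F12 plus 10% serum | Compound dosing: 10 µM single point, 0.5% DMSO | Schedule: 6 h compound treatment, 37 °C | Signal: Luciferase luminescence | Control set: Tunicamycin high control, DMSO low control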
CHOP inhibitor: CHOP inhibition in unfolded protein response | AID 2732 | actives 3.8% (n = 220,000) | CHO-K1 CHOP-promoter luciferase, tunicamycin-induced, 15-18 h | inhibition, % at 10 µM;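 active means compounds that reduced the stress-induced luciferase reporter signal by more than about 70% of percent inhibition, limit read from the data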;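 further: 0% = tunicamycin plus vehicle and 100% = wells without tunicamycin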
CHOP inh conf: confirmation of CHOP induction inhibitors; CHO-CHOP promoter luciferase reporter, tunicamycin-induced, luminescence; inhibition, % at 10 µM; shares compounds with CHOP inhibitor; actives 45% (n = 2,100);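 active means mean of three repeat readings of reporter signal inhibition above a set limit, cut at about 70% in these data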;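 further: 0% = tunicamycin plus vehicle and 100% = wells lacking tunicamycin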
Numbers without * were called inactive; ? = inconclusive; / = not tested or not shown.

SMILES	UPR XBP1 act	T cruzi inh	Dynein transport	Lmaj promast	UPR CHOP act	CHOP inhibitor	CHOP inh conf
COc1ccccc1C(=O)NC(=O)COC(=O)CN1C(=O)NC(C)(C)C1=O	-1	-5	/	/	0	/	/
CCn1cc([N+](=O)[O-])c(C(=O)N2N=C(c3ccc(Cl)c(Cl)c3)CC2c2ccccc2O)n1 (stereo unspecified)	6	37	-1.2	14	0	101*	78*
COc1ccc(Cl)cc1NC(=O)COC(=O)c1c(-c2ccccc2)noc1C	2	/	/	/	0	/	/
CC(C)(C)C(=O)Nc1nnc(CCc2ccccc2)s1	-1	-5	/	/	5	/	/
CC(C)N1C(=O)C(Cc2nc3ccccc3c(=O)n2-c2ccccc2)c2ccccc21 (stereo unspecified)	1	47	0.33	21	1	11	/
O=C(NCCCN1CCCC1=O)c1cc(S(=O)(=O)N2CCOCC2)ccc1Cl	-2	2	/	/	2	/	/
Clc1cccc(CN2CCSCC2)c1	-3	-16	/	/	-1	/	/
Cn1c(=O)oc2cc(S(=O)(=O)NCc3ccco3)ccc21	-1	-2	-0.56	-10	0	4	/
Cc1ccc(OCC(O)Cn2c(=N)n(Cc3ccccc3)c3ccccc32)cc1 (stereo unspecified)	1	?	-0.043	100*	-2	105*	50
O=C(NNC(=O)c1ccccc1Cl)c1ccc2c(c1)OCCO2	3	/	/	/	3	/	/
COc1ccc(C(=O)/C=C/C(=O)N(CC(=O)NC2CCCCC2)Cc2cccs2)c(O)c1	-9	-19	-3.4	31	-9	108*	119*
CCOC(=O)Nc1nc(-c2ccc(F)cc2F)cs1	1	-1	-0.28	-8	3	13	/
Cc1cc(C)c(S(=O)(=O)NCCn2ccc3ccccc32)c(C)c1	-1	11	0.16	-5	0	107*	24
Cc1n[nH]c(C)c1CCc1nc2c3ccccc3nc(SCC(=O)Nc3ccccc3F)n2n1	2	12	1.5	16	4	98*	-16
COC(=O)c1cccc(NC(=O)NC23CC4CC(CC(C4)C2)C3)c1	1	8	1.1	2	0	101*	-42
O=C(Cc1ccc(Cl)c(Cl)c1)Nc1ccc2[nH]c(=O)[nH]c2c1	0	-4	-0.47	-14	-1	98*	6
CCCc1ccc(Oc2cn[nH]c2-c2ccc(O)cc2O)cc1	3	0	-0.8	95*	-1	108*	120*
CC(C)(C)c1ccc(O)c(N=Cc2cc(Br)ccc2O)c1	-11	-2	0.43	29	-5	98*	112*
O=S(=O)(NCC(Nc1ccc(Cl)cc1)c1ccccc1)c1ccccc1 (stereo unspecified)	-3	8	-0.1	13	-1	99*	22
COc1ccc(NC(=S)N(Cc2cccc(Br)c2)CC2CCC(C(=O)O)CC2)cc1 (stereo unspecified)	0	-6	-0.64	-2	0	2	/
CC(C)C[C@H](NC(=O)OC(C)(C)C)c1nnc(SCC(=O)Nc2ccc(Br)cc2)o1	-1	3	-0.11	-6	-2	100*	132*
O=C(CSc1ccccc1)N1CCCC(N2CCN(c3cccc(Cl)c3)CC2)C1 (stereo unspecified)	-3	16	/	/	0	/	/
O=C(NCCNC(=O)c1cc(OCC(F)(F)F)ccc1OCC(F)(F)F)Nc1cccc(C(F)(F)F)c1	-5	-24	0.2	8	4	104*	101*
CC1(c2ccc(Cl)cc2)NC(=O)N(CN2CCOCC2)C1=O (stereo unspecified)	17	0	/	/	-1	/	/
Fc1cnc(Cl)nc1NC1CCCCC1	-3	-11	/	/	0	/	/
SMILES	UPR XBP1 act	T cruzi inh	Dynein transport	Lmaj promast	UPR CHOP act	CHOP inhibitor	CHOP inh conf
CCOc1ccc(N(CC(=O)Nc2ccc(OC)cc2OC)S(=O)(=O)c2c(C)[nH]c(=O)[nH]c2=O)cc1	-1	-5	/	/	2	/	/
CCOc1ccc(/C=N/NC(=O)c2cc(-c3ccco3)nc3ccccc23)cc1	28	-37	2	7	5	104*	95*
COc1oc(-c2ccc(Cl)cc2)nc1C(F)(F)F	0	-32	-0.13	-5	34	103*	71*
O=C(CCl)N(c1ccccc1)c1c[nH]c2ccccc12	-10	14	-2.8	97*	0	/	-29
COc1ccc(CCC(=O)Nc2cccc(S(=O)(=O)N3CCCC3)c2)cc1OC	0	/	/	/	-1	/	/
COC(=O)c1cc(NC(=S)Nc2cc(Cl)cc(Cl)c2)cc(C(=O)OC)c1	-6	21	-0.055	7	7	101*	99*
COc1ccccc1N(Cc1ccccc1)S(=O)(=O)c1cccc(C(=O)Nc2ccccn2)c1	-1	35	/	/	-1	/	/
Cc1ccc(COc2ccc(Br)cc2/C=N/O)cc1	3	17	-0.74	7	5	110*	104*
FC(F)C(F)(F)C(F)(F)C(F)(F)c1cc(-c2ccccc2)n[nH]1	0	12	-1.2	-4	0	106*	111*
CCc1ccc(S(=O)(=O)NC(=S)NC2CCCCC2)cc1	-4	-7	1.4	-1	-1	17	/
COc1cccc(CCc2nnc(N)s2)c1	-4	-10	/	/	-2	/	/
N#Cc1ccc(-c2ccccc2)nc1SCC(=O)c1cccc(Cl)c1	-1	-5	-0.49	-7	0	23	/
Cc1c(Cl)c([N+](=O)[O-])nn1CCCC(=O)Nc1c(Cl)cccc1Cl	-1	15	0.22	6	1	18	/
Cc1ccc(-c2csc(NC(=S)NC(=O)c3ccco3)n2)cc1	-1	7	-0.48	-8	3	14	/
CC(C)CCSc1nc2c(c(=O)[nH]c(=O)n2C)n1CCCc1ccccc1	4	52	-0.82	13	-1	105*	106*
O=C(Nc1ccc(Cl)c(C(F)(F)F)c1)NC1CC2CCCC(C1)N2Cc1ccccc1 (stereo unspecified)	10	53	-0.89	100*	4	101*	98*

Source: PubChem
